Data as given in ChEMBL document CHEMBL4138098, “Synthesis and pharmacological evaluation of neurosteroid photoaffinity ligands” (Eur J Med Chem, 2017).
Activity calls are given as the source filed them. The rule behind the calls is not given here.

What was measured:
[1] = target: T1, GABA-A receptor; alpha-1/beta-3/gamma-2 (Homo sapiens) (UniProt P14867+P18507+P28472); experiment: Induction of [3H]R-mTFD-MPAB photoincorporation at human GABAA receptor alpha1beta3gamma2 expressed in HEK293 TetR cells at 0.3 to 1 uM after 30 mins by liquid scintillation counting method; type: cell-based
Method in brief: (§1)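 Radioligand resuspended 30 min at 4°C; unlabeled steroid added (0.5% methanol final), 30 min at 4°C. Irradiated 30 min on ice at 365 nm. SDS-PAGE; stained subunit bands excised and counted by liquid scintillation; duplicates, means and ranges.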

[2] = target: T1, GABA-A receptor; alpha-1/beta-3/gamma-2 (Homo sapiens); experiment: Binding affinity to human GABAA receptor alpha1beta3gamma2 expressed in HEK293 TetR cells assessed as photolabeling at 0.7 uM after 30 mins in presence of 100 uM bicuculline by coomassie blue staining based fluorographic method; type: cell-based; details: tested as the 3H-labelled form
[3] = target: T2, GABA-A receptor; alpha-1/beta-2/gamma-2 (Homo sapiens, UniProt P14867+P18507+P47870); experiment: Positive allosteric modulation of human GABAA receptor alpha1beta2gamma2L expressed in Xenopus laevis oocytes assessed as potentiation of GABA chloride current incubated for 15 to 25 secs by two-electrode voltage clamp assay; type: cell-based
T2 sequence (P14867 whole entry): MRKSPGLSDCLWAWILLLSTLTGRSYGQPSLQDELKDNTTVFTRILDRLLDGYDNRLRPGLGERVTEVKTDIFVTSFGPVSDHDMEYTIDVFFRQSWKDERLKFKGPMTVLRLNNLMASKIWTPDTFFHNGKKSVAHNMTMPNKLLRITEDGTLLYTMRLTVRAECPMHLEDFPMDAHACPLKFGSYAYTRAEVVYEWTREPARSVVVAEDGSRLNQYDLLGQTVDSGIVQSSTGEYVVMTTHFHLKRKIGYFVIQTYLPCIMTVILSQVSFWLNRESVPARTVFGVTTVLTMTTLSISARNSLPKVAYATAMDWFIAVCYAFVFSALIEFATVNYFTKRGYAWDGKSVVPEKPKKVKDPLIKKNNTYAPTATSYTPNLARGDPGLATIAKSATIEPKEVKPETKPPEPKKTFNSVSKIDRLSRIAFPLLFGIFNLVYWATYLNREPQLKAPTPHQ
T2 sequence (P47870 whole entry): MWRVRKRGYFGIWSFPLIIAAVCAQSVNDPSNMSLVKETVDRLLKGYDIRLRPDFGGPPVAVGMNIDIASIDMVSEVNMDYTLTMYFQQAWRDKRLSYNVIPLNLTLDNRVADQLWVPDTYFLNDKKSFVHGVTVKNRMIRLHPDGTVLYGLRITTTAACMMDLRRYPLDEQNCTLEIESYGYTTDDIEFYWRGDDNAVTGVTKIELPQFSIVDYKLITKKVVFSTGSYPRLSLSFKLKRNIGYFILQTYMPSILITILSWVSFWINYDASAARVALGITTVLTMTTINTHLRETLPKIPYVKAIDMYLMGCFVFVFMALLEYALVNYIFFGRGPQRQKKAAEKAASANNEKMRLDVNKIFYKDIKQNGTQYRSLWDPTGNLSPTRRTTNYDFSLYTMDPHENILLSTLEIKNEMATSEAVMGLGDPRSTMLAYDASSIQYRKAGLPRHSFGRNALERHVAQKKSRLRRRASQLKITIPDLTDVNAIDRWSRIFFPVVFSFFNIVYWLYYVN
T2 sequence (P18507 whole entry): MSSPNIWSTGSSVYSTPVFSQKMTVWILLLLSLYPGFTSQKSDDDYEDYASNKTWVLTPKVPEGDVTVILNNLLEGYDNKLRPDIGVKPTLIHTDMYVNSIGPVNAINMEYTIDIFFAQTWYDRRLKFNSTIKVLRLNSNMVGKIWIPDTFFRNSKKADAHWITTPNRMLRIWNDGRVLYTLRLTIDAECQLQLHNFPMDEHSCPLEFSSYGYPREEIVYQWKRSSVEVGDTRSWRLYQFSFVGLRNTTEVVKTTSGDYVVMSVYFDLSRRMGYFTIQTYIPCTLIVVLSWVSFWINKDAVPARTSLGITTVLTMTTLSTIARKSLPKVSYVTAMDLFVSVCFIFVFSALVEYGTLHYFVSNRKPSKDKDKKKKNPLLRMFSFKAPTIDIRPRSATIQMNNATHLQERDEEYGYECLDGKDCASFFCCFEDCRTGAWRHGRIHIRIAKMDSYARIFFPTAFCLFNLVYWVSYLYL
Method in brief: (§2)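 Xenopus laevis oocytes injected with ~100 ng cRNA of human α1, β2, γ2L (1:1:2). Two-electrode voltage clamp at −50 mV, room temperature, perfused with ND96 pH 7.5. Compound diluted from DMSO stock into ND96 (≤1% DMSO final). Applied 15–25 s with ~3 min washes.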

[4] = target: T3, Gamma-aminobutyric acid receptor subunit alpha-1 (Homo sapiens) (UniProt P14867); experiment: Binding affinity to human GABAA receptor alpha1 assessed as photolabeling at 0.7 uM after 30 mins by Coomassie blue staining based fluorographic method relative to control; details: tested as the 3H-labelled form
T3 sequence (whole entry): T2 sequence (P14867 whole entry)

[5] = target: T4, Gamma-aminobutyric acid receptor subunit beta-3 (Homo sapiens) (UniProt P28472); experiment: Binding affinity to human GABAA receptor beta3 assessed as photolabeling at 0.7 uM after 30 mins by Coomassie blue staining based fluorographic method relative to control; details: tested as the 3H-labelled form
T4 sequence (whole entry): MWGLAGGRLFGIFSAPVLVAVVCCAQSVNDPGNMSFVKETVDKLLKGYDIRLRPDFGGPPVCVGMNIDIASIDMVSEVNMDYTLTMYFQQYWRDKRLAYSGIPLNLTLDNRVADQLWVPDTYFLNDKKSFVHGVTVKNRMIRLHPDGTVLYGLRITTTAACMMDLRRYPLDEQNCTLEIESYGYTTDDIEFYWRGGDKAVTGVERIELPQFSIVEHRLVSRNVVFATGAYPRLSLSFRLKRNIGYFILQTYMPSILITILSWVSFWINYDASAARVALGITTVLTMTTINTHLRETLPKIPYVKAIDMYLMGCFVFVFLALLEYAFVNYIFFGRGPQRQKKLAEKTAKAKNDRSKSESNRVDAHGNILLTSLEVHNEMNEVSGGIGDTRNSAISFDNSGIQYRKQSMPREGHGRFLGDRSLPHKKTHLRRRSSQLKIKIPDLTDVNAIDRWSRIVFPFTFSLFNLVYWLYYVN

Anura [6] = experiment: Potency index, ratio of Alphaxalone EC50 to compound EC50 for anesthetic activity in tadpole; type: functional
Anura [7] = experiment: Anesthetic activity in tadpole assessed as loss of righting reflexes; type: functional, organism-based
[8] = target: T1, GABA-A receptor; alpha-1/beta-3/gamma-2 (Homo sapiens); experiment: Binding affinity to human GABAA receptor alpha1beta3gamma2 expressed in HEK293 TetR cells assessed as photolabeling at 0.7 uM after 30 mins in presence of 300 uM GABA and 30 uM alphaxalone by coomassie blue staining based fluorographic method; type: cell-based; details: tested as the 3H-labelled form
[9] = target: GABA-A receptor; alpha-1/beta-2/gamma-2 (Homo sapiens) (UniProt P14867+P47870+P18507); experiment: Positive allosteric modulation of human GABAA receptor alpha1beta2gamma2L expressed in Xenopus laevis oocytes assessed as potentiation of GABA chloride current up to 100 uM incubated for 15 to 25 secs by two-electrode voltage clamp assay relative to control; type: cell-based; method in brief: as §2
[10] = target: T5, GABA-A receptor; alpha-1/beta-3/gamma-2 (Homo sapiens, UniProt P14867+P18507+P28472); experiment: (§3) Displacement of [3H]muscimol from human GABAA receptor alpha1beta3gamma2 expressed in HEK293 TetR cell membranes after 1 hr by liquid scintillation counting method
T5 sequence (P14867 whole entry): T2 sequence (P14867 whole entry)
T5 sequence (P18507 whole entry): T2 sequence (P18507 whole entry)
T5 sequence (P28472 whole entry): T4 sequence (whole entry)
Method in brief: (§4)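 Membranes from HEK293 TetR cells expressing human α1β3γ2 GABAA receptor (200 μg protein) in 10 mM phosphate pH 7.4, 200 mM KCl, 1 mM EDTA. Filtered on PEI-treated GF/B filters, washed cold, scintillation counted. Triplicates, mean ± SD.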

[11] = target: T1, GABA-A receptor; alpha-1/beta-3/gamma-2 (Homo sapiens); experiment: as §3; method in brief: as §4
[12] = target: T1, GABA-A receptor; alpha-1/beta-3/gamma-2 (Homo sapiens); experiment: Binding affinity to human GABAA receptor alpha1beta3gamma2 expressed in HEK293 TetR cells assessed as photolabeling at 0.7 uM after 30 mins in presence of 300 uM GABA by coomassie blue staining based fluorographic method; type: cell-based; details: tested as the 3H-labelled form
Anura [13] = experiment: Anesthetic activity in tadpole assessed as loss of righting reflexes at 0.01 to 1 uM pretreated with tadpole followed by compound washout and transfer to fresh water measured up to 1 hr; type: functional, organism-based
[14] = target: T1, GABA-A receptor; alpha-1/beta-3/gamma-2 (Homo sapiens); experiment: Induction of [3H]azietomidate photoincorporation at human GABAA receptor alpha1beta3gamma2 expressed in HEK293 TetR cells at 0.3 to 1 uM after 30 mins by liquid scintillation counting method; type: cell-based; method in brief: as §1
[15] = target: T1, GABA-A receptor; alpha-1/beta-3/gamma-2 (Homo sapiens); experiment: Binding affinity to human GABAA receptor alpha1beta3gamma2 expressed in HEK293 TetR cells assessed as photolabeling at 0.4 uM after 30 mins in presence of 300 uM GABA by coomassie blue staining based fluorographic method; type: cell-based; details: tested as the 3H-labelled form
[16] = target: T1, GABA-A receptor; alpha-1/beta-3/gamma-2 (Homo sapiens); experiment: Binding affinity to human GABAA receptor alpha1beta3gamma2 expressed in HEK293 TetR cells assessed as photolabeling at 0.4 uM after 30 mins in presence of 300 uM GABA and 30 uM alphaxalone by coomassie blue staining based fluorographic method; type: cell-based; details: tested as the 3H-labelled form
[17] = target: T1, GABA-A receptor; alpha-1/beta-3/gamma-2 (Homo sapiens); experiment: Binding affinity to human GABAA receptor alpha1beta3gamma2 expressed in HEK293 TetR cells assessed as photolabeling at 0.4 uM after 30 mins in presence of 100 uM bicuculline by coomassie blue staining based fluorographic method; type: cell-based; details: tested as the 3H-labelled form
Anura [18] = experiment: Anesthetic activity in tadpole assessed as loss of righting reflexes at 0.03 to 10 uM pretreated with tadpole followed by compound washout and transfer to fresh water measured up to 1 hr; type: functional, organism-based
[19] = target: T1, GABA-A receptor; alpha-1/beta-3/gamma-2 (Homo sapiens); experiment: Induction of [3H]azietomidate photoincorporation at human GABAA receptor alpha1beta3gamma2 expressed in HEK293 TetR cells at 1 uM after 30 mins by liquid scintillation counting method relative to control; type: cell-based; method in brief: as §1
[20] = target: T1, GABA-A receptor; alpha-1/beta-3/gamma-2 (Homo sapiens); experiment: Induction of [3H]R-mTFD-MPAB photoincorporation at human GABAA receptor alpha1beta3gamma2 expressed in HEK293 TetR cells at 10 uM after 30 mins by liquid scintillation counting method relative to control; type: cell-based; method in brief: as §1
[21] = target: T1, GABA-A receptor; alpha-1/beta-3/gamma-2 (Homo sapiens); experiment: Induction of [3H]R-mTFD-MPAB photoincorporation at human GABAA receptor alpha1beta3gamma2 expressed in HEK293 TetR cells at 30 uM after 30 mins by liquid scintillation counting method; type: cell-based
Method in brief: (§5)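 Purified FLAG-tagged human α1β3γ2 GABAAR from tetracycline-inducible HEK293S cells, in 5 mM CHAPS/0.2 mM asolectin. Equilibrated 30 min at 4°C with 3 μM [3H]azietomidate or 1 μM [3H]R-mTFD-MPAB, then with test drug (final methanol 0.5%) for another 30 min at 4°C. Irradiated on ice at 365 nm for 30 min. Stained subunit bands excised from SDS-PAGE gels; 3H counted by liquid scintillation.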

[22] = target: T1, GABA-A receptor; alpha-1/beta-3/gamma-2 (Homo sapiens); experiment: Induction of [3H]azietomidate photoincorporation at human GABAA receptor alpha1beta3gamma2 expressed in HEK293 TetR cells at 30 uM after 30 mins by liquid scintillation counting method; type: cell-based; method in brief: as §5

| Structure (SMILES) | EC50 [3] [nM] | Activity [4] [%] | Activity [5] [%] | Ratio EC50 (Anura [6]) | EC50 (Anura [7]) [nM] | fold change (FC) [9] | EC50 [10] [nM] | inhibition [11] | Activity (Anura [18]) | also measured |
| --- | --- | --- | --- | --- | --- | --- | --- | --- | --- | --- |
| CC(=O)[C@H]1CC[C@H]2[C@@H]3CC[C@H]4C[C@H](O)CC[C@]4(C)[C@H]3C3(C[C@]12C)N=N3 | 200 | 0.2 | 0.4 | 17 | 110 | 30 | 250 | Dose-dependent effect | – | Activity [1]: Active; Activity [2]: Active; Activity [8]: Active; Activity [12]: Active; Activity (Anura [13]): inactive; Activity [14]: Active |
| CC(=O)[C@H]1CC[C@H]2[C@@H]3CC[C@H]4C[C@H](O)CC[C@]4(C)[C@H]3[C@@H](OC(=O)c3c(F)c(F)c(N=[N+]=[N-])c(F)c3F)C[C@]12C | 500 | 6 | 10 | 2.6 | 720 | 17 | 770 | Dose-dependent effect | inactive | Activity [15]: Active; Activity [16]: Active; Activity [17]: Active; Activity [19]: 50%; Activity [20]: 75% |
| CC(=O)[C@H]1CC[C@H]2[C@@H]3CC[C@H]4C[C@H](O)CC[C@]4(C)[C@H]3C(=O)C[C@]12C [ALFAXALONE] | – | – | – | – | 1900 | – | – | Dose-dependent effect | inactive | Activity [21]: Active; Activity [22]: Active |
